# Reference: ChEMBL document CHEMBL4680114, “Optimization of Potent and Selective Ataxia Telangiectasia-Mutated Inhibitors Suitable for a Proof-of-Concept Study in Huntington's Disease Models” (J Med Chem, 2019)
# Tests used:
# [1] = AUC/dose in C57BL/6J mouse plasma at 100 mg/kg, po by LC-MS/MS analysis; type: ADME, organism-based; settings: in vivo
# How it was run: (§1)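 Male C57BL/6 mice, single oral dose as fine suspension in 10% or 20% hydroxypropyl-beta-cyclodextrin in water (10 mL/kg). Terminal cardiac-puncture plasma and saline-rinsed brain, n=3 per time point; brain homogenized in acetonitrile:water 3:1. LC-MS/MS with diclofenac IS; LLOQ 6 nM plasma, 21 nM brain. Composite non-compartmental analysis of mean concentrations; AUC normalized to actual dose.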
# [2] = Unbound brain-to-plasma concentration ratio in C57BL/6J mouse at 100 mg/kg, po administered as single dose by LC-MS/MS analysis; type: ADME, organism-based; settings: brain and plasma, read-out: K(p,uu,brain)
# [3] = Cmax/dose in C57BL/6J mouse brain at 100 mg/kg, po by LC-MS/MS analysis; type: ADME, organism-based; settings: in vivo; how it was run: as §1
# [4] = Volume of distribution at steady state in C57BL/6J mouse at 3 mg/kg, iv administered as single dose by LC-MS/MS analysis; type: ADME, organism-based; settings: in vivo, read-out: Vdss
# How it was run: (§2)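 Male mice given a single iv dose of 3 mg/kg in 10:50:40 DMSO:PEG400:H2O (5 mL/kg). Plasma (cardiac puncture) and brain collected, n=3 per time point, and measured by LC-MS/MS. Non-compartmental parameters from mean concentrations, with C0 back-extrapolated; AUC by linear trapezoidal method, dose-normalised.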
# [5] = Oral bioavailability in C57BL/6J mouse plasma at 30 mg/kg by LC-MS/MS analysis; type: ADME, organism-based
# How it was run: (§3)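 Male mice given a single oral dose of 10, 30 or 100 mg/kg as a fine suspension in 10% or 20% hydroxypropyl-β-cyclodextrin (10 mL/kg). Plasma and brain collected (n=3/time point) and measured by LC-MS/MS. Non-compartmental analysis on mean concentrations; AUC dose-normalised. %F = normalised po AUCinf / normalised iv AUCinf.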
# [6] = Cmax/dose in C57BL/6J mouse plasma at 30 mg/kg, po by LC-MS/MS analysis; type: ADME, organism-based; settings: in vivo; how it was run: as §1
# [7] = Ratio of AUC/dose in brain to plasma of C57BL/6J mouse at 10 mg/kg, po administered as single dose by LC-MS/MS analysis; type: ADME, organism-based; settings: brain and plasma, read-out: BPR; how it was run: as §3
# [8] = Tmax in C57BL/6J mouse brain at 30 mg/kg, po by LC-MS/MS analysis; type: ADME, organism-based; how it was run: as §3
# [9] = Unbound brain-to-plasma concentration ratio in C57BL/6J mouse at 3 mg/kg, iv administered as single dose by LC-MS/MS analysis; type: ADME, organism-based; settings: brain and plasma, read-out: K(p,uu,brain)
# [10] = Unbound brain-to-plasma concentration ratio in C57BL/6J mouse at 30 mg/kg, po administered as single dose by LC-MS/MS analysis; type: ADME, organism-based; settings: brain and plasma, read-out: K(p,uu,brain)
# [11] = Unbound brain-to-plasma concentration ratio in C57BL/6J mouse at 10 mg/kg, po administered as single dose by LC-MS/MS analysis; type: ADME, organism-based; settings: brain and plasma, read-out: K(p,uu,brain)
# [12] = Oral bioavailability in C57BL/6J mouse plasma at 10 mg/kg by LC-MS/MS analysis; type: ADME, organism-based; how it was run: as §3
# [13] = AUC/dose in C57BL/6J mouse brain at 10 mg/kg, po by LC-MS/MS analysis; type: ADME, organism-based; settings: in vivo; how it was run: as §1
# [14] = Tmax in C57BL/6J mouse brain at 10 mg/kg, po by LC-MS/MS analysis; type: ADME, organism-based; how it was run: as §3
# [15] = AUC/dose in C57BL/6J mouse plasma at 30 mg/kg, po by LC-MS/MS analysis; type: ADME, organism-based; settings: in vivo; how it was run: as §1
# [16] = Ratio of AUC/dose in brain to plasma of C57BL/6J mouse at 3 mg/kg, iv administered as single dose by LC-MS/MS analysis; type: ADME, organism-based; settings: brain and plasma, read-out: BPR; how it was run: as §2
# [17] = Tmax in C57BL/6J mouse plasma at 30 mg/kg, po by LC-MS/MS analysis; type: ADME, organism-based; how it was run: as §3
# [18] = Cmax/dose in C57BL/6J mouse brain at 10 mg/kg, po by LC-MS/MS analysis; type: ADME, organism-based; settings: in vivo; how it was run: as §1
# [19] = Ratio of AUC/dose in brain to plasma of C57BL/6J mouse at 100 mg/kg, po administered as single dose by LC-MS/MS analysis; type: ADME, organism-based; settings: brain and plasma, read-out: BPR; how it was run: as §3
# [20] = AUC/dose in C57BL/6J mouse brain at 30 mg/kg, po by LC-MS/MS analysis; type: ADME, organism-based; settings: in vivo; how it was run: as §1
# [21] = Tmax in C57BL/6J mouse brain at 100 mg/kg, po by LC-MS/MS analysis; type: ADME, organism-based; how it was run: as §3
# [22] = Tmax in C57BL/6J mouse plasma at 100 mg/kg, po by LC-MS/MS analysis; type: ADME, organism-based; how it was run: as §3
# [23] = AUC/dose in C57BL/6J mouse plasma at 10 mg/kg, po by LC-MS/MS analysis; type: ADME, organism-based; settings: in vivo; how it was run: as §1
# [24] = Cmax/dose in C57BL/6J mouse brain at 30 mg/kg, po by LC-MS/MS analysis; type: ADME, organism-based; settings: in vivo; how it was run: as §1
# [25] = AUC/dose in C57BL/6J mouse plasma at 3 mg/kg, iv administered as single dose by LC-MS/MS analysis; type: ADME, organism-based; settings: in vivo
# How it was run: (§4)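 Male C57BL/6 mice, single intravenous dose as solution in 10:50:40 DMSO:PEG400:H2O (5 mL/kg). Plasma by cardiac puncture and brain collected at set times, n=3 per time point. LC-MS/MS quantitation with diclofenac IS. Composite non-compartmental parameters from mean concentrations; C0 back-extrapolated from first two points; kel from at least last three concentrations; AUC dose-normalized.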
# [26] = Oral bioavailability in C57BL/6J mouse plasma at 100 mg/kg by LC-MS/MS analysis; type: ADME, organism-based; how it was run: as §3
# [27] = Cmax/dose in C57BL/6J mouse plasma at 100 mg/kg, po by LC-MS/MS analysis; type: ADME, organism-based; settings: in vivo; how it was run: as §1
# [28] = Cmax/dose in C57BL/6J mouse plasma at 10 mg/kg, po by LC-MS/MS analysis; type: ADME, organism-based; settings: in vivo; how it was run: as §1
# [29] = AUC/dose in C57BL/6J mouse brain at 3 mg/kg, iv administered as single dose by LC-MS/MS analysis; type: ADME, organism-based; settings: in vivo; how it was run: as §4
# [30] = Ratio of AUC/dose in brain to plasma of C57BL/6J mouse at 30 mg/kg, po administered as single dose by LC-MS/MS analysis; type: ADME, organism-based; settings: brain and plasma, read-out: BPR; how it was run: as §3
# [31] = Kinetic solubility in pH 7.4 PBS buffer by LC-UV assay; type: physicochemical; settings: read-out: Kinetic_solubility
# How it was run: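 Compound from a 10 mM DMSO stock diluted to a nominal 200 µM in 0.1 M potassium phosphate/0.8% NaCl pH 7.4 (2% DMSO final), n=2. Shaken 2 h at room temperature, then filtered. Filtrate quantified by LC-UV against 200 µM and 10 µM DMSO standards, with MS peak confirmation.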
# [32] = Tmax in C57BL/6J mouse plasma at 10 mg/kg, po by LC-MS/MS analysis; type: ADME, organism-based; how it was run: as §3
# [33] = AUC/dose in C57BL/6J mouse brain at 100 mg/kg, po by LC-MS/MS analysis; type: ADME, organism-based; settings: in vivo; how it was run: as §1
smiles,measurement,setting,value
COc1ccc2c(c1)Cc1cccc(-c3cc(=O)cc(N4CCOCC4)o3)c1S2,AUC/dose,[1],1800 nM·kg·h/mg
same,Kp uu,[2],0.49
same,Cmax/dose,[3],850 nM·kg/mg
same,Vd,[4],1.6 L/kg
same,bioavailability,[5],111%
same,Cmax/dose,[6],890 nM·kg/mg
same,Kp,[7],1.3
same,Tmax,[8],30 min
same,Kp uu,[9],0.44
same,Kp uu,[10],0.37
same,Kp uu,[11],0.45
same,bioavailability,[12],89%
same,AUC/dose,[13],3200 nM·kg·h/mg
same,Tmax,[14],60 min
same,AUC/dose,[15],3000 nM·kg·h/mg
same,Kp,[16],1.3
same,Tmax,[17],15 min
same,Cmax/dose,[18],950 nM·kg/mg
same,Kp,[19],1.4
same,AUC/dose,[20],3300 nM·kg·h/mg
same,Tmax,[21],60 min
same,Tmax,[22],15 min
same,AUC/dose,[23],2400 nM·kg·h/mg
same,Cmax/dose,[24],880 nM·kg/mg
same,AUC/dose,[25],2700 nM·kg·h/mg
same,bioavailability,[26],67%
same,Cmax/dose,[27],450 nM·kg/mg
same,Cmax/dose,[28],850 nM·kg/mg
same,AUC/dose,[29],3500 nM·kg·h/mg
same,Kp,[30],1.1
same,solubility kinetic,[31],11 µg/mL
same,Tmax,[32],60 min
same,AUC/dose,[33],2600 nM·kg·h/mg
